Shown are actives, neighbours in structure and some others; about 4.9% of the full set was active somewhere.
STAT3 act – IL-6 driven STAT3 reporter potentiators, primary screen, U3A cells, luciferase, luminescence, MLSCN library; AID 871, 2007; activation (% of control), % at 5.6 µM; IL-6 STAT3-luciferase reporter; 100% = signal with IL-6 EC80 alone; hit rate 0.91% among 190,000;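 active means activation above the screen-wide mean of compound activation plus 3 SD, cut at about 130% in these data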;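 further: 0% = background luminescence of wells with medium and substrate only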
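Material: STAT3-luciferase reporter U3A cells. Controls: IL-6-treated wells, 100% activation. Read-out: % activation versus median of IL-6-stimulated wells. Probe or stimulus: IL-6 stimulus at 33 ng/mL final. Timing: compound 1 h, then IL-6 6 h at 37 °C. Signal: reporter luminescence signal.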
STAT3 inh-1 – IL-6 driven STAT3 reporter inhibitors, primary screen, U3A cells, luciferase, luminescence, MLSCN library | IL-6 STAT3-luciferase reporter; host cell line lacks STAT1 | inhibition, % at 5.5 µM | hit rate 0.89% among 190,000;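 active means inhibition above the mean inhibition across all screened compounds plus 3 SD, cut at about 44% in these data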;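 further: 0% = DMSO only wells and 100% = 100 µM nifuroxazide control wells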
NF-kB expr up – activators of NF-kB expression in neurons, primary screen, cell-based, HTS | human neuronal cells, NF-kB reporter expression; active compounds read high | fold change at 12.5 µM | hit rate 1.6% among 190,000 | AID 1239, 2008; in the data active means fold change above about 3.3
STAT1 blocker – STAT1 signaling inhibitors, primary screen, cell-based, HTS, luciferase reporter; NIH 3T3 STAT1-luciferase reporter, IFN-gamma, luminescence; inhibition, % at 5.5 µM; hit rate 0.35% among 200,000; AID 920, 2007;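 active means inhibition above a set limit, the mean inhibition across all tested compounds plus 3 SD, cut at about 34% in these data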;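 further: 0% = IFN-gamma with DMSO and 100% = IFN-gamma with 300 µM nifuroxazide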
STAT1 activator – STAT1 signaling activators, primary screen, cell-based, HTS, luciferase reporter; NIH 3T3 STAT1-luciferase reporter, IFN-gamma, luminescence; 100% = IFN-gamma alone, no compound; activation (% of control), % at 5.5 µM; hit rate 2.6% among 200,000;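 active means activation above the screen-wide mean activation plus 3 SD, cut at about 130% in these data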;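 further: raw ratio to IFN-gamma control signal so 100% means no change and 0% no light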
APP 5'UTR act – activators of APP 5'UTR luciferase reporter, primary screen, SH-SY5Y cells | SH-SY5Y APP 5'UTR luciferase reporter, luminescence; zero percent = DMSO vehicle wells | activation, % at 2 µM | hit rate 1% among 190,000;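 active means activation above a set limit, based on mean plus 3 SD of controls, cut at about 140% in these data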
STAT3 inh-2 – STAT3 reporter inhibitors, retest of hits, confirmation, U3A cells, luciferase, luminescence; AID 1265, 2008; inhibition, % at 5.7 µM; IL-6 STAT3 luciferase reporter; cell line lacks STAT1; shares compounds with STAT3 inh-1; hit rate 45% among 1,200;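 active means inhibition above the hit cutoff computed for the primary STAT3 screen, cut at about 44% in these data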;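 further: 0% = IL-6 plus DMSO and 100% = IL-6 plus nifuroxazide control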
NFkB inh 2 – NF-kB reporter inhibitors in human cells, confirmation, counter-screen for STAT3 inhibitor project, cell-based, HEK293T, luciferase, TNF-alpha stimulus. shares compounds with STAT3 inh-1. TNF-alpha induced. inhibition, % at 5.7 µM. hit rate 36% among 1,200;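 active means inhibition above the mean of solvent-only control wells plus 3 SD, cutoff set per campaign, cut at about 13% in these data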;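 further: 0% = TNF-alpha with DMSO and 100% = TNF-alpha with MG high control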
STAT1 inh 2 – STAT1 reporter inhibitors, IFN-gamma induced, confirmation, counter-screen for STAT3 inhibitor project, cell-based, NIH 3T3, luciferase luminescence; shares compounds with STAT3 inh-1; NIH 3T3 STAT1-luciferase reporter; inhibition, % at 5.7 µM; hit rate 27% among 1,200; AID 1317, 2008;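 active means inhibition above the mean plus 3 SD of solvent-only control wells, limit set per screening run, cut at about 16% in these data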;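 further: 0% = DMSO with IFN-gamma and 100% = nifuroxazide control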
Starred values were filed as active, the others as inactive; . = no result given.

SMILES | STAT3 act | STAT3 inh-1 | NF-kB expr up | STAT1 blocker | STAT1 activator | APP 5'UTR act | STAT3 inh-2 | NFkB inh 2 | STAT1 inh 2
c1ccc(CCCNc2ncnc3nc[nH]c23)cc1 | 90 | 11 | 1.1 | 1 | 97 | -3 | . | . | .
O=C(Nc1cccc(Cl)c1)Nc1ccc(Br)cc1F | 83 | 20 | 1 | -13 | 112 | 64 | . | . | .
CCN(CC)c1ccc(NC(=O)c2cccnc2)c(C)c1 | 96 | 10 | 1.1 | -1 | 101 | -9 | . | . | .
CCc1ccc(N2C(=O)CC(NNc3nc4ccccc4s3)C2=O)cc1 (centres undefined) | 100 | 0 | 1.2 | -5 | 104 | 0 | . | . | .
COCc1c(C(=O)OC)nnn1-c1ccc(C(F)(F)F)cc1[N+](=O)[O-] | 95 | 10 | 1.3 | 0 | 98 | 4 | . | . | .
CCCOc1ccc(C(=O)Nc2ccc(N(C)C)cc2)cc1 | 67 | 47* | 1.4 | -21 | 119 | 5 | 30 | -15 | -42
COc1ccc([N+](=O)[O-])cc1NC(=O)CCNC(=O)Cn1ccc2ccccc2c1=O | 97 | 5 | 1.1 | -2 | 99 | -7 | . | . | .
Cc1ccc(C(=O)CSc2nnnn2C(C)C)c(C)c1 | 35 | 78* | 3 | 30 | 72 | 155* | 49* | 22* | -24
O=C(Nc1nsc(-c2ccccc2)n1)c1cccs1 | 62 | 45* | 4.2* | -51 | 148* | 149* | 0 | -34 | -105
O=S(=O)(c1ccc(Cl)s1)N1CCCc2cccc(O)c21 | 110 | -11 | 2.7 | -24 | 122 | 79 | . | . | .
CCOc1ccc(-c2nnc(-c3ccccc3)o2)cc1 | 48 | 66* | 4.2* | 19 | 86 | 114 | 38 | 4 | -61
Cc1nnc(SCC(=O)N2CCN(C(=O)c3ccco3)CC2)n1-c1ccccc1 | 95 | 10 | 1 | 1 | 97 | -10 | . | . | .
N#Cc1ccsc1NC(=O)CSc1ncn[nH]1 | 96 | 8 | 1.2 | -7 | 109 | -28 | . | . | .
O=C(c1ccccc1)N1CCc2ccccc21 | 95 | 7 | 1 | 6 | 95 | -6 | . | . | .
Cc1cc(C(=O)CN2C(=O)C(=O)N(CC(C)C)C2=O)c(C)n1-c1ccccc1F | 100 | 2 | 1.1 | 0 | 100 | 9 | . | . | .
Cc1cc(C)n(-c2ccc(C(=O)Nc3ccc(S(=O)(=O)NCc4ccco4)cc3)cc2)n1 | 37 | 75* | 0.48 | 11 | 90 | -6 | 56* | 17* | 19*
COc1cc(N/N=C/c2ccc(N(C)C)cc2)ncn1 | 50 | 61* | 4.1* | 33 | 69 | 135* | 8 | 0 | -103
Cc1nn(C)c(C(=O)NCc2ccc(Cl)cc2)c1Cl | 55 | 56* | 0.81 | 26 | 78 | -7 | 65* | 14* | 20*
O=C(NCCc1ccccc1)c1ccc(NCC2CCCO2)c([N+](=O)[O-])c1 (centres undefined) | 113 | -8 | 2.2 | -27 | 122 | 17 | . | . | .
O=C(Nc1ccc(S(=O)(=O)Nc2ccc(F)cc2)cc1)c1ccc(CN2CCOCC2)cc1 | 35 | 80* | 0.61 | 6 | 92 | -15 | 84* | 30* | 14
CNC1=C(N(C(C)=O)c2ccc(Br)cc2)C(=O)c2ccccc2C1=O | 59 | 49* | 0.97 | 28 | 75 | -55 | 53* | 31* | 41*
OCCC1CN(Cc2ccccc2OC2CCCC2)CCN1Cc1ccsc1 (centres undefined) | 99 | 6 | 1.1 | -2 | 100 | -18 | . | . | .
COc1ccc(/C=N/Nc2nncc3ccccc23)c(OC)c1 | 89 | 16 | 2.6 | -52 | 147* | 59 | . | . | .
CCOC(=O)/C(C#N)=C/c1cc(C)n(-c2ccc(Br)cc2)c1C | 107 | -1 | 1.5 | -3 | 103 | 4 | . | . | .
COc1cccc(CNC(=S)Nc2cc(OC)ccc2OC)c1 | 106 | -2 | 0.96 | -10 | 108 | 1 | . | . | .
SMILES | STAT3 act | STAT3 inh-1 | NF-kB expr up | STAT1 blocker | STAT1 activator | APP 5'UTR act | STAT3 inh-2 | NFkB inh 2 | STAT1 inh 2
CC(=O)Nc1ccc2oc(-c3cc(F)c(F)cc3Cl)nc2c1 | 63 | 46* | 6.1* | -37 | 148* | 33 | 32 | -24 | -91
Cc1ccc(-n2c(-c3ccccc3)c[n+]3c2CCc2ccccc2-3)c(C)c1 | 47 | 66* | 0.76 | 28 | 74 | 27 | 60* | -2 | 25*
FC(F)(F)c1ccc(N2CCN(c3cc(-c4ccccc4)nc4ncnn34)CC2)nc1 | 65 | 48* | 1.2 | 16 | 85 | 13 | 46* | 15* | 27*
Cc1c(C(=O)Nc2ccc3c(c2)OCCO3)sc2nc(-c3ccccc3)cn12 | 59 | 51* | 0.34 | 34* | 69 | -11 | 42 | 2 | 10
CC1(C)Oc2ccc(NC(=O)C3COc4ccccc4O3)cc2O1 (centres undefined) | 46 | 64* | 4.9* | -22 | 120 | 168* | 26 | -15 | -85
Cc1ccc(-c2nc3ccc([N+](=O)[O-])cc3[nH]2)cc1 | 40 | 77* | 5.9* | 31 | 71 | 152* | 32 | -15 | -127
Cc1cc(N=NC(=O)c2ccccc2)ccc1O | 56 | 55* | 1.1 | 24 | 77 | 10 | 5 | 1 | 4
Cc1cc(NC(=O)c2cccc(COc3ccc(Br)cc3)c2)no1 | 63 | 49* | 2.7 | 15 | 86 | 113 | 19 | 41* | -15
CCNCCNC(=O)c1c(O)c2ccccc2n(CC)c1=O | 96 | 11 | 1.2 | 10 | 91 | 11 | . | . | .
O=c1c(Cl)c(Cl)cnn1Cc1ccccc1Cl | 63 | 48* | 1.4 | 6 | 94 | -92 | 55* | 27* | 20*
S=C(NCCN1CCOCC1)Nc1ccccc1Cl | 98 | 5 | 1.4 | 10 | 91 | -5 | . | . | .
O=C1C(=C(O)c2ccccc2)C(=O)c2ccccc21 | 113 | -12 | 0.96 | 5 | 95 | 3 | . | . | .
Cn1c(=O)oc2cc(S(=O)(=O)N3CCCC(C(=O)NC4CCCc5ccccc54)C3)ccc21 (centres undefined) | 37 | 81* | 1.4 | 12 | 89 | -10 | 75* | 34* | -6
O=C(Nc1ccc(S(=O)(=O)N2CCCCC2)cc1)c1ccc(CN2CCOCC2)cc1 | 33 | 83* | 0.44 | 12 | 86 | -21 | 80* | 29* | 9
